Results on 19 compounds are retold here after ChEMBL document CHEMBL1828601, “Small molecule peptidomimetic inhibitors of importin α/β mediated nuclear transport” (Bioorg Med Chem, 2010).

For assay [1], the system named is FGM. In words: Inhibition of importin alpha/beta-mediated nuclear transportation of Alexa555-GST-M9 in human FGM cell nucleus at 500 uM after 30 mins by fluorescence microscopy. It counts as cell-based. A digest of the protocol:
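Transportin-dependent import measured the same way in permeabilized FGM cells, with 0.5 μM Alexa555-GST-M9 cargo in place of BSA-NLS. Conditions: 3 mg/ml HeLa cytosol, ATP-regenerating system, 0.2 mM GTP, 1% DMSO, 30 min at 30°C. Positive control was 1 mg/ml WGA. Nuclear cargo fluorescence quantified per nucleus by automated imaging.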

Assay [2] relates to FGM. In words: Inhibition of importin alpha/beta-mediated nuclear transportation of Alexa555-BSA-NLS in human FGM cell nucleus at 500 uM after 30 mins by fluorescence microscopy. It counts as cell-based.

The source made the active and inactive calls. How the calls were made is not given here.

`NCCCCNC(=O)[C@@H]1CN(C(=O)[C@@H](N)CC(=O)O)C[C@H]1C(=O)NCCc1ccc2ccccc2c1`: the inhibition entry in assay [1] and in assay [2] was “inactive” throughout.

As to `NCCCCNC(=O)[C@@H]1CN(C(=O)[C@@H](N)CC(N)=O)C[C@H]1C(=O)NCCc1ccc2ccccc2c1`, the inhibition result in assay [1] and in assay [2] was “inactive” throughout.

On to `NCCCCNC(=O)[C@@H]1CN(C(=O)[C@@H](N)Cc2ccccc2)C[C@H]1C(=O)NCCc1ccc2ccccc2c1`, for which the inhibition entry in assay [1] and in assay [2] was “inactive” each time.

Consider `CC[C@H](C)[C@H](NC(=O)c1ccc(NC(=O)[C@H](C)N)c(OCc2c[nH]cn2)c1)C(=O)O`, for which the inhibition entry in assay [1] and in assay [2] was “inactive” throughout.

On to `N[C@@H](Cc1ccc(O)cc1)C(=O)N1C[C@@H](C(=O)NCCc2c[nH]cn2)[C@H](C(=O)NCCc2c[nH]c3ccccc23)C1`, for which the inhibition entry in assay [1] and in assay [2] was “Active” each time.

Consider `N[C@@H](CCc1ccc(Cl)cc1)C(=O)N1C[C@@H](C(=O)NCCc2c[nH]cn2)[C@H](C(=O)NCCc2c[nH]c3ccccc23)C1`, for which the inhibition entry in assay [1] and in assay [2] was “inactive” in each case.

For `NCCCC[C@H](N)C(=O)N1C[C@@H](C(=O)NCCc2c[nH]cn2)[C@H](C(=O)NCCc2c[nH]c3ccccc23)C1`, the inhibition entry in assay [1] and in assay [2] was “inactive” each time.

For `N[C@@H](CO)C(=O)N1C[C@@H](C(=O)NCCc2c[nH]cn2)[C@H](C(=O)NCCc2c[nH]c3ccccc23)C1`, the inhibition result in assay [1] and in assay [2] was “inactive” each time.

With `CC[C@@H](C)[C@H](NC(=O)c1ccc(NC(=O)[C@@H](N)CCCCN)c(OCc2c[nH]cn2)c1)C(=O)O`, the inhibition entry in assay [1] and in assay [2] was “inactive” each time.

Turning to `N[C@@H](CCc1ccc(O)cc1)C(=O)N1C[C@@H](C(=O)NCCc2c[nH]cn2)[C@H](C(=O)NCCc2c[nH]c3ccccc23)C1`, the inhibition entry in assay [1] and in assay [2] was “inactive” throughout.

Take `N[C@@H](Cc1c[nH]cn1)C(=O)Nc1ccc(C(=O)N[C@@H](CCc2ccccc2)C(=O)O)cc1OCc1ccc(Cl)cc1`: the inhibition entry in assay [1] and in assay [2] was “inactive” in each case.

`CC[C@@H](C)[C@H](NC(=O)c1ccc(NC(=O)[C@@H](N)Cc2c[nH]cn2)c(OCc2c[nH]cn2)c1)C(=O)O`: the inhibition result in assay [1] and in assay [2] was “Active” throughout.

For the compound `N[C@@H](Cc1c[nH]c2ccccc12)C(=O)Nc1ccc(C(=O)N[C@@H](CCc2ccccc2)C(=O)O)cc1OCc1ccc(Cl)cc1`, the inhibition result in assay [1] and in assay [2] was “Active” in each case.

With `CC[C@H](N)C(=O)Nc1ccc(C(=O)N[C@@H](CCc2ccccc2)C(=O)O)cc1OCc1ccc(Cl)cc1`, the inhibition result in assay [1] and in assay [2] was “Active” each time.

Take `CC[C@H](C)[C@H](NC(=O)c1ccc(NC(=O)[C@@H](N)Cc2ccc(O)cc2)c(OCc2c[nH]cn2)c1)C(=O)O`: the inhibition result in assay [1] and in assay [2] was “inactive” in each case.

As to `CC(C)C[C@H](N)C(=O)N1C[C@@H](C(=O)NCCCCN)[C@H](C(=O)NCCc2ccc3ccccc3c2)C1`, the inhibition entry in assay [1] and in assay [2] was “inactive” in each case.

With `CC(C)C[C@H](N)C(=O)Nc1ccc(C(=O)N[C@@H](CCc2ccccc2)C(=O)O)cc1OCc1ccc(Cl)cc1`, the inhibition entry in assay [1] and in assay [2] was “Active” in each case.

Take `CC[C@H](C)[C@H](NC(=O)c1ccc(NC(=O)[C@@H](N)C(C)C)c(OCc2c[nH]cn2)c1)C(=O)O`: the inhibition entry in assay [1] and in assay [2] was “inactive” in each case.

As for `N[C@@H](CO)C(=O)Nc1ccc(C(=O)N[C@@H](CCc2ccccc2)C(=O)O)cc1OCc1ccc(Cl)cc1`, the inhibition entry in assay [1] and in assay [2] was “Active” throughout.
